Experimental data published in article PMC3925341 (Journal of medicinal chemistry, 2013).
Entries after “also recorded” stand apart in the source; their conditions may differ.

Columns and labels:
HeLa cells = test: Sulforhodamine B cytotoxicity assay; type: cell-based; conditions: concentrations up to 75 μM, 24 h
[1] = tested on: CUG^exp foci in DM1 cell model (HeLa cells transfected with DMPK-CTG960); test: FISH study of; type: cell-based; conditions: 36 h
TAMRA-(CUG)6 = test: Steady state fluorescence titration of 5'-TAMRA-; type: binding; conditions: for fold decrease in KD compared to 2 (fold greater affinity to (CUG)6): relative to monomeric ligand 2; for KD: TAMRA-(CUG)6, 1X PBS
In short: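 TAMRA-(CUG)6 was titrated with increasing test compound in 1X PBS, with excitation at 560 nm and emission at 590 nm. Normalized fluorescence intensities were fitted to a binding equation with Fmax and F0 to give KD. Mean ± s.d. of three independent experiments.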

(CUG)12·MBNL1 = test: SPR-based inhibition of the MBNL1·; type: biochemical; conditions: relative to monomeric ligand 2
In short: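 Biotinylated (CUG)12 was immobilized on a streptavidin SPR chip, with Tween-20 and excess competitor tRNA, in 1X PBS. The chip was preincubated with test compound to steady-state RU over 150 s. MBNL1 (0.65 μM) was then injected with compound held at the same concentration. Maximum RU at 150 s was converted to % (CUG)12 bound, normalized to no compound, and fitted dose-response for apparent IC50. Normalized IC50 = IC50 divided by the number of binding modules. Bivalent effect = normalized IC50 of monomer reference divided by that of dimer. Three experiments.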

CUG repeat = conditions: cited from earlier work
[2] = tested on: DM1 cell model (HeLa cells); conditions: cited from earlier work
[3] = tested on: DM1 cell model (HeLa cells); test: Cellular and nuclear penetration by acridine fluorescence; type: cell-based; conditions: monitored by inherent acridine fluorescence
In short: (§1)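 Live-cell time-lapse confocal imaging of HeLa cells co-transfected with a DMPK-CTG960 minigene plasmid and a GFP-MBNL1 plasmid. Test compound at 50 μM final. Images were taken just before addition and at 3, 6 and 10 h. Cells were relocated on a gridded dish by DIC. Compound uptake was followed by its acridine fluorescence, and foci by GFP-MBNL1. Untreated cells served as control. Z-stacks of 1 μm slices were taken at 10 h.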

[4] = tested on: MBNL1 foci in live DM1 cell model (HeLa cells, DMPK-CTG960 and GFP-MBNL1); test: Time-lapse confocal microscopy of MBNL1 foci in live DM1 model cells; type: cell-based; conditions: 50 μM, over 10 h
In short: as §1

[5] = Solubility in buffer / water
(CUG)12 = test: Optical melting; type: binding; conditions: 11 versus 7, same number of linker atoms
[6] = 20, 35 and 50 μM (any concentration)

SMILES: CNC(=O)c1ccc2nc3ccccc3c(NCCCCNc3nc(N)nc(N)n3)c2c1 [Ligand 2]
- cytotoxicity (HeLa cells): less than 20%
- (CUG)960 foci dispersion [1, 6]: no significant foci dispersion

SMILES: Nc1nc(N)nc(NCCCCNc2c3ccccc3nc3c(C(=O)NCCNCCNCCNCCNC(=O)c4cccc5c(NCCCCNc6nc(N)nc(N)n6)c6ccccc6nc45)cccc23)n1 [Ligand 10]
- fold decrease in KD compared to 2 (fold greater affinity to (CUG)6) (TAMRA-(CUG)6): 17 fold
- bivalent effect (ratio of normalized IC50 of 2 to that of the dimeric ligand) ((CUG)12·MBNL1): 24

SMILES: Nc1nc(N)nc(NCCCCNc2c3ccccc3nc3c(C(=O)NCCOCCOCCOCCOCCOCCNC(=O)c4cccc5c(NCCCCNc6nc(N)nc(N)n6)c6ccccc6nc45)cccc23)n1 [Ligand 8]
- bivalent effect (ratio of normalized IC50 of 2 to that of the dimeric ligand) ((CUG)12·MBNL1): 4

SMILES: Nc1nc(N)nc(NCCCCNc2c3ccccc3nc3ccc(C(=O)NCCCOCCOCCOCCCNC(=O)c4ccc5nc6ccccc6c(NCCCCNc6nc(N)nc(N)n6)c5c4)cc23)n1 [Ligand 12]
- KD (TAMRA-(CUG)6): close to the monomeric ligand 2
- bivalent effect (ratio of normalized IC50 of 2 to that of the dimeric ligand) ((CUG)12·MBNL1): 5

SMILES: COc1ccc2nc3cc(Cl)ccc3c(NCCCCNc3nc(N)nc(N)n3)c2c1 [Ligand 1]
- selectivity for CUG repeat relative to a random duplex (CUG repeat): over 50 fold
- cell permeability [2]: poor cell permeability

SMILES: Nc1nc(N)nc(NCCCCNc2c3ccccc3nc3c(C(=O)NCCCNCCCNCCCNC(=O)c4cccc5c(NCCCCNc6nc(N)nc(N)n6)c6ccccc6nc45)cccc23)n1 [Ligand 9]
- fold tighter binder than 10 (TAMRA-(CUG)6; 9 versus 10): 10 fold
- fold decrease in KD compared to 2 (fold greater affinity to (CUG)6) (TAMRA-(CUG)6): 206 fold
- bivalent effect (ratio of normalized IC50 of 2 to that of the dimeric ligand) ((CUG)12·MBNL1): 133
- fold greater inhibition potency than 2 in inhibiting formation of the (CUG)12·MBNL1 complex ((CUG)12·MBNL1): 266 fold
- cytotoxicity (HeLa cells): less than 20%
- cellular and nuclear penetration [3]: both cell- and nucleus-permeable; also recorded: penetrate the cellular and nuclear membrane
- (CUG)960 foci dispersion ([1]; 20 μM, p-value < 0.009): partial foci dispersion
- (CUG)960 foci dispersion ([1]; 35 μM, p-value < 0.009): partial foci dispersion
- (CUG)960 foci dispersion ([1]; 50 μM): full foci dispersion
- MBNL1 foci dispersion in live cells [4]: almost complete dispersion; also recorded: gradually dispersing over time; also recorded: almost all the foci are dispersed; also recorded: gradual MBNL1 foci dispersion
- Aqueous solubility [5]: aqueous-soluble

SMILES: Nc1nc(N)nc(NCCCCNc2c3ccccc3nc3ccc(C(=O)NCCOCCOCCNC(=O)c4ccc5nc6ccccc6c(NCCCCNc6nc(N)nc(N)n6)c5c4)cc23)n1 [Ligand 7]
- KD (TAMRA-(CUG)6): close to the monomeric ligand 2
- bivalent effect (ratio of normalized IC50 of 2 to that of the dimeric ligand) ((CUG)12·MBNL1): 8

SMILES: Nc1nc(N)nc(NCCCCNc2c3ccccc3nc3c(C(=O)NCCNCCNCCNC(=O)c4cccc5c(NCCCCNc6nc(N)nc(N)n6)c6ccccc6nc45)cccc23)n1 [Ligand 11]
- fold higher ΔTm value than 7 ((CUG)12): > 3 fold
- fold decrease in KD compared to 2 (fold greater affinity to (CUG)6) (TAMRA-(CUG)6): 14 fold
- bivalent effect (ratio of normalized IC50 of 2 to that of the dimeric ligand) ((CUG)12·MBNL1): 29
- (CUG)960 foci dispersion [1, 6]: no significant foci dispersion

SMILES: Nc1nc(N)nc(NCCCCNc2c3ccccc3nc3ccc(C(=O)NCCCNCCCCCCCCNCCCNC(=O)c4ccc5nc6ccccc6c(NCCCCNc6nc(N)nc(N)n6)c5c4)cc23)n1 [Ligand 5]
- cellular and nuclear penetration [3]: cell-permeable and nucleus-permeable
- (CUG)960 foci dispersion [1, 6]: no significant foci dispersion
- Solubility in the buffer used for optical melting (Solution) ([5]; N.S. = not sufficiently soluble): not fully soluble

SMILES: Nc1nc(N)nc(NCCCCNc2c3ccccc3nc3ccc(C(=O)NCCOCCOCCOCCOCCOCCNC(=O)c4ccc5nc6ccccc6c(NCCCCNc6nc(N)nc(N)n6)c5c4)cc23)n1 [Ligand 13]
- bivalent effect (ratio of normalized IC50 of 2 to that of the dimeric ligand) ((CUG)12·MBNL1): 3

SMILES: NCCCNCCCCNCCCN [spermine, Spermine, reference compound]
- (CUG)960 foci dispersion [1, 6]: no significant foci dispersion
